Test results taken from article PMC6247064 (Cancer Science, 2018).

Tested on: Japanese patients with advanced solid tumors
Test: Phase 1 study: safety, tolerability, DLT and treatment-emergent adverse events
Assay type: in vivo, human
How it was run: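 Open-label single-arm dose levels of 80 or 105 mg/m2 IV were given on day 1 of 14-day cycles, with at most 6 patients per level. Adverse events were graded by CTCAE v4.03. DLTs were related events in cycle 1 meeting predefined hematologic or nonhematologic criteria. Tolerability required a cycle 1 DLT rate <33%. Primary G-CSF prophylaxis was barred during DLT evaluation; G-CSF was allowed for treatment-emergent neutropenia and as secondary prophylaxis.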

COc1cccc(OCCCN)c1-c1cc(Nc2cnc(C#N)cn2)n[nH]1 [Prexasertib]
4 (66.7) n (%): TEAE related to study treatment: Thrombocytopenia (80 mg/m^2 N = 6, Any grade) | TEAE related to study treatment: Leukopenia (80 mg/m^2 N = 6, Grade 3 + 4) | TEAE related to study treatment: Neutropenia (80 mg/m^2 N = 6, Grade 3 + 4) | TEAE related to study treatment: Any (80 mg/m^2 N = 6, Grade 4)
1 (16.7) n (%): TEAE related to study treatment: Atrial fibrillation (80 mg/m^2 N = 6, Any grade) | TEAE related to study treatment: Fatigue (80 mg/m^2 N = 6, Any grade) | TEAE related to study treatment: Febrile neutropenia (80 mg/m^2 N = 6, Any grade) | TEAE related to study treatment: Lung infection (80 mg/m^2 N = 6, Any grade) | TEAE related to study treatment: Pyrexia (80 mg/m^2 N = 6, Any grade) | TEAE related to study treatment: Rash (80 mg/m^2 N = 6, Any grade) | TEAE related to study treatment: Rash maculopapular (80 mg/m^2 N = 6, Any grade) | TEAE related to study treatment: SVE (supraventricular extrasystoles) (80 mg/m^2 N = 6, Any grade) | TEAE related to study treatment: Stomatitis (80 mg/m^2 N = 6, Any grade) | TEAE related to study treatment: Anemia (80 mg/m^2 N = 6, Grade 3) | TEAE related to study treatment: Leukopenia (80 mg/m^2 N = 6, Grade 3) | TEAE related to study treatment: Lymphocytopenia (80 mg/m^2 N = 6, Grade 3) | TEAE related to study treatment: Neutropenia (80 mg/m^2 N = 6, Grade 3) | TEAE related to study treatment: Febrile neutropenia (80 mg/m^2 N = 6, Grade 3 + 4) | TEAE related to study treatment: Lymphocytopenia (80 mg/m^2 N = 6, Grade 3 + 4) | TEAE related to study treatment: Anemia (80 mg/m^2 N = 6, Grade 4)
3 (50.0) n (%): TEAE related to study treatment: Anemia (80 mg/m^2 N = 6, Any grade) | TEAE related to study treatment: Thrombocytopenia (80 mg/m^2 N = 6, Grade 3 + 4)
2 (33.3) n (%): TEAE related to study treatment: Constipation (80 mg/m^2 N = 6, Any grade) | TEAE related to study treatment: ECG QT prolonged (80 mg/m^2 N = 6, Any grade) | TEAE related to study treatment: Lymphocytopenia (80 mg/m^2 N = 6, Any grade) | TEAE related to study treatment: Nausea (80 mg/m^2 N = 6, Any grade) | TEAE related to study treatment: Any (80 mg/m^2 N = 6, Grade 3) | TEAE related to study treatment: Thrombocytopenia (80 mg/m^2 N = 6, Grade 3) | TEAE related to study treatment: Anemia (80 mg/m^2 N = 6, Grade 3 + 4)
6 (100) n (%): TEAE related to study treatment: Any (80 mg/m^2 N = 6, Any grade) | TEAE related to study treatment: Leukopenia (80 mg/m^2 N = 6, Any grade) | TEAE related to study treatment: Any (80 mg/m^2 N = 6, Grade 3 + 4)
3 serious AE: Serious AE reported in one patient (80 mg/m^2, 2 (anemia and thrombocytopenia) related to study treatment, constipation not)
5 (83.3) n (%): TEAE related to study treatment: Neutropenia (80 mg/m^2 N = 6, Any grade)
0 n (%): TEAE related to study treatment: Headache (80 mg/m^2 N = 6, Any grade) | TEAE related to study treatment: Hypocalcemia (80 mg/m^2 N = 6, Any grade) | TEAE related to study treatment: Atrial fibrillation (80 mg/m^2 N = 6, Grade 3) | TEAE related to study treatment: Constipation (80 mg/m^2 N = 6, Grade 3) | TEAE related to study treatment: ECG QT prolonged (80 mg/m^2 N = 6, Grade 3) | TEAE related to study treatment: Fatigue (80 mg/m^2 N = 6, Grade 3) | TEAE related to study treatment: Febrile neutropenia (80 mg/m^2 N = 6, Grade 3) | TEAE related to study treatment: Headache (80 mg/m^2 N = 6, Grade 3) | TEAE related to study treatment: Hypocalcemia (80 mg/m^2 N = 6, Grade 3) | TEAE related to study treatment: Lung infection (80 mg/m^2 N = 6, Grade 3) | TEAE related to study treatment: Nausea (80 mg/m^2 N = 6, Grade 3) | TEAE related to study treatment: Pyrexia (80 mg/m^2 N = 6, Grade 3) | TEAE related to study treatment: Rash (80 mg/m^2 N = 6, Grade 3) | TEAE related to study treatment: Rash maculopapular (80 mg/m^2 N = 6, Grade 3) | TEAE related to study treatment: SVE (supraventricular extrasystoles) (80 mg/m^2 N = 6, Grade 3) | TEAE related to study treatment: Stomatitis (80 mg/m^2 N = 6, Grade 3) | TEAE related to study treatment: Atrial fibrillation (80 mg/m^2 N = 6, Grade 3 + 4) | TEAE related to study treatment: Constipation (80 mg/m^2 N = 6, Grade 3 + 4) | TEAE related to study treatment: ECG QT prolonged (80 mg/m^2 N = 6, Grade 3 + 4) | TEAE related to study treatment: Fatigue (80 mg/m^2 N = 6, Grade 3 + 4) | TEAE related to study treatment: Headache (80 mg/m^2 N = 6, Grade 3 + 4) | TEAE related to study treatment: Hypocalcemia (80 mg/m^2 N = 6, Grade 3 + 4) | TEAE related to study treatment: Lung infection (80 mg/m^2 N = 6, Grade 3 + 4) | TEAE related to study treatment: Nausea (80 mg/m^2 N = 6, Grade 3 + 4) | TEAE related to study treatment: Pyrexia (80 mg/m^2 N = 6, Grade 3 + 4) | TEAE related to study treatment: Rash (80 mg/m^2 N = 6, Grade 3 + 4) | TEAE related to study treatment: Rash maculopapular (80 mg/m^2 N = 6, Grade 3 + 4) | TEAE related to study treatment: SVE (supraventricular extrasystoles) (80 mg/m^2 N = 6, Grade 3 + 4) | TEAE related to study treatment: Stomatitis (80 mg/m^2 N = 6, Grade 3 + 4) | TEAE related to study treatment: Atrial fibrillation (80 mg/m^2 N = 6, Grade 4) | TEAE related to study treatment: Constipation (80 mg/m^2 N = 6, Grade 4) | TEAE related to study treatment: ECG QT prolonged (80 mg/m^2 N = 6, Grade 4) | TEAE related to study treatment: Fatigue (80 mg/m^2 N = 6, Grade 4)
